Experimental data taken from ChEMBL document CHEMBL1145528, “Design and study of some novel ibuprofen derivatives with potential nootropic and neuroprotective properties” (Bioorg Med Chem, 2007).
Active and inactive are the calls of the source. The calls are words filed in the database; no cut-off is given here.

What was measured:
Mus musculus [1] = assay: Anti-inflammatory activity against of FCA-induced odema in BALB/c mouse assessed as oedema inhibition at 0.30 mmol/kg, ip; format: functional
Method in brief: (§1)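 FCA (0.05 mL/paw) injected intradermally into right hind paw of mice, left paw as control. Compounds suspended in water with a few drops of Tween 80, given ip 15 min before FCA. After 3 h both hind paws excised and weighed. Oedema is paw weight increase, compared with control animals given only the vehicle. Means SEM, Student's t-test.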

Mus musculus [2] = assay: Increase of oedema in BALB/c mouse with FCA-induced inflammation at 0.30 mmol/kg, ip; format: functional; method in brief: as §1
Mus musculus [3] = assay: Anti-inflammatory activity against of FCA-induced odema in BALB/c mouse assessed as oedema inhibition at 0.15 mmol/kg, ip; format: functional; method in brief: as §1
Mus musculus [4] = assay: Increase of oedema in BALB/c mouse with FCA-induced inflammation at 0.15 mmol/kg, ip; format: functional; method in brief: as §1
[5] = target: T1, Seed linoleate 13S-lipoxygenase-1 (Glycine max) (UniProt P08170); assay: Inhibition of soybean lipoxygenase at 0.3 mM; set-up: Activity: scale not given: the % may be the effect or the level left
T1 sequence (whole entry): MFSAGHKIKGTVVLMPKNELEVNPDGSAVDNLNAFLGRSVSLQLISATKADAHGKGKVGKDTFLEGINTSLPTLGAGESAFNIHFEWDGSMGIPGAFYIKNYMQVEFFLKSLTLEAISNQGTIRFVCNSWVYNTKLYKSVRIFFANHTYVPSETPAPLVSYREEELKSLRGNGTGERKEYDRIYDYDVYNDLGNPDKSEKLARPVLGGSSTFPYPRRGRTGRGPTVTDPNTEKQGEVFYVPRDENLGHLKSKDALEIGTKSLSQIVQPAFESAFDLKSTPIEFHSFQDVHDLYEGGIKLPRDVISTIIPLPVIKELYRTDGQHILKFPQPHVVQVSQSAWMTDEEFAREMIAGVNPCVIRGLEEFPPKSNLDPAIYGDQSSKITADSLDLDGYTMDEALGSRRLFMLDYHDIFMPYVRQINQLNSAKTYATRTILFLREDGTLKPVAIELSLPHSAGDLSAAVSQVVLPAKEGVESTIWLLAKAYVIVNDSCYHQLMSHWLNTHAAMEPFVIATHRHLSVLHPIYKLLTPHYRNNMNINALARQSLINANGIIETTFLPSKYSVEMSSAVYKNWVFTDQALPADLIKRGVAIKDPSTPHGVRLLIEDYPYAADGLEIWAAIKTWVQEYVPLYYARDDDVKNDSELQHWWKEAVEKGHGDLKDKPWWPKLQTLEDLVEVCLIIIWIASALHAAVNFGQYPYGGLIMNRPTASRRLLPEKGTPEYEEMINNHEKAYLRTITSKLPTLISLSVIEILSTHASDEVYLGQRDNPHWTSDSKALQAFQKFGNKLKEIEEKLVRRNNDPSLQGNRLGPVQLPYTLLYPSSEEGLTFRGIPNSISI
Method in brief: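 Soybean lipoxygenase 250 U/mL in Tris buffer pH 9. Compounds in 60% aqueous ethanol at 0.1–0.3 mM. Reaction started with sodium linoleate 0.1 mM and followed for 7 min at 28 °C by 13-hydroperoxylinoleic acid conjugated diene absorbance at 234 nm.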

[6] = target: T2, Seed linoleate 13S-lipoxygenase-1 (Glycine max, UniProt P08170); assay: Inhibition of soybean lipoxygenase after 7 mins
T2 sequence (P08170 whole entry): T1 sequence (whole entry)

[7] = target: T3, Acetylcholinesterase (Rattus norvegicus) (UniProt P37136); assay: Inhibition of Fischer 344 rat brain acetylcholine esterase at 0.6 mM
T3 sequence (whole entry): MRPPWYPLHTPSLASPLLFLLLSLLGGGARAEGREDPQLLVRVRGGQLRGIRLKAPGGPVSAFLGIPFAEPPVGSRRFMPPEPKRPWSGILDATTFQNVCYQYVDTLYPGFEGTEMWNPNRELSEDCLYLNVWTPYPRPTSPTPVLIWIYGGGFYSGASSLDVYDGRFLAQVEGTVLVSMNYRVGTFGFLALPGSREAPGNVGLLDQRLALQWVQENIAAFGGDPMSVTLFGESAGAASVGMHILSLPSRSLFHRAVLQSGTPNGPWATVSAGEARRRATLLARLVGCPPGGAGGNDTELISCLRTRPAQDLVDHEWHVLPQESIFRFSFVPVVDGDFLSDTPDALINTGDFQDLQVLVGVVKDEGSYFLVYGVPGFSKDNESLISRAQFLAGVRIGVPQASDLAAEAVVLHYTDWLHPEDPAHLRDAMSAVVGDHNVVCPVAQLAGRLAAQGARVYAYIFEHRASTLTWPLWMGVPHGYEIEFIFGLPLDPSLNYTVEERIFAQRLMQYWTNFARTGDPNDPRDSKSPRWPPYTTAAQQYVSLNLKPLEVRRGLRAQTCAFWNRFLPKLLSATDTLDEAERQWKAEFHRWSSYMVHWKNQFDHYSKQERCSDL
Method in brief: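 Brains from untreated rats homogenised (20 mg/mL) in 0.1 M phosphate buffer, pH 8, as the enzyme source. Acetylthiocholine is the substrate. Activity is read colorimetrically as thiocholine reacting with dithio-bisnitrobenzoic acid and followed as a time course. Percent inhibition is taken at the end of the incubation period.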

Liver microsomes = assay: Inhibition of Fe(2+)/ascorbate-induced lipid peroxidation in Fischer 344 rat hepatic microsomal membranes; format: functional; settings: Microsome
Rattus norvegicus [8] = assay: Total cholesterol level in Fischer 344 rat plasma at 0.3 mmol/kg, ip after 24 hrs; format: functional
Method in brief: (§2)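 Compounds given ip at 0.3 mmol/kg 30 min later. Plasma total cholesterol, LDL-cholesterol and triglycerides measured in mg/dl and expressed as percent reduction against the hyperlipidemic control group. SD, Student's t-test.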

Rattus norvegicus [9] = assay: LDL level in Fischer 344 rat plasma at 0.3 mmol/kg, ip after 24 hrs; format: functional; method in brief: as §2
Rattus norvegicus [10] = assay: Triglyceride level in Fischer 344 rat plasma at 0.3 mmol/kg, ip after 24 hrs; format: functional; method in brief: as §2
Rattus norvegicus [11] = assay: Mortality rate in Fischer 344 rat at 1.6 mmol/kg, sc after 4 days; format: functional
Method in brief: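 Rats receive the compound subcutaneously at 1.6 mmol/kg once daily for 4 days. Mortality, perforating gastrointestinal ulcers, melena defecation and body weight change are recorded 24 h after the last injection.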

Rattus norvegicus [12] = assay: Gastrointestinal toxicity in Fischer 344 rat assessed as gastrointestinal ulceration at 1.6 mmol/kg, sc after 4 days; format: functional
Method in brief: (§3)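 Rats dosed subcutaneously at 1.6 mmol/kg once daily for 4 days. Perforating gastrointestinal ulcers, melena defecation, body weight change and mortality recorded 24 h after the last injection.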

Rattus norvegicus [13] = assay: Body weight change per 100g in Fischer 344 rat at 1.6 mmol/kg, sc after 4 days; format: functional; method in brief: as §3
Rattus norvegicus [14] = assay: Decrease in total cholesterol in Fischer 344 rat plasma at 0.3 mmol/kg, ip after 24 hrs relative to control; format: functional; set-up: scale not given: the % may be the effect or the level left; method in brief: as §2
Rattus norvegicus [15] = assay: Decrease in LDL level in Fischer 344 rat plasma at 0.3 mmol/kg, ip after 24 hrs relative to control; format: functional; set-up: scale not given: the % may be the effect or the level left; method in brief: as §2
Rattus norvegicus [16] = assay: Decrease in triglyceride level in Fischer 344 rat plasma at 0.3 mmol/kg, ip after 24 hrs relative to control; format: functional; set-up: scale not given: the % may be the effect or the level left; method in brief: as §2

Row | SMILES | inhibition in vivo at 300 µmol/kg (Mus musculus [1]) | Activity (Mus musculus [2]) | inhibition [7] | Activity (Liver microsomes) | other results
1 | COc1cc(C)ccc1OC(=O)C1CCCN1C(=O)C(C)c1ccc(CC(C)C)cc1 (stereo not drawn) | 43% | 49.6% | 80% | inactive | inhibition in vivo at 150 µmol/kg (Mus musculus [3]): 21%; Activity (Mus musculus [4]): 67.9%; Activity [5]: 78%; IC50 [6]: 140 µM
2 | CC(C)Cc1ccc([C@H](C)C(=O)O)cc1 |  |  | 20% | inactive | 
3 | CC(C)Cc1ccc(C(C)C(=O)O)cc1 (stereo not drawn) [IBUPROFEN] | 53% | 44.6% | 20% |  | Activity (Rattus norvegicus [8]): 111 mg/dL; Activity (Rattus norvegicus [9]): 38 mg/dL; Activity (Rattus norvegicus [10]): 228 mg/dL; Activity (Rattus norvegicus [11]): 50%; Activity (Rattus norvegicus [12]): 88%; Activity (Rattus norvegicus [13]): -13 g; Activity (Rattus norvegicus [14]): 38%; Activity (Rattus norvegicus [15]): 32%; Activity (Rattus norvegicus [16]): 41%
4 | COc1cc(C)ccc1OC(=O)[C@H]1CCCN1C(=O)C(C)C | 1% | 79.3% |  | inactive | inhibition [5]: 42%; Activity [7]: inactive
5 | O=C(O)[C@@H]1CCCN1 |  |  |  | inactive | 
6 | CC(C)Cc1ccc(C(C)C(=O)N2CCCC2C(=O)OCCCc2cccnc2)cc1 (stereo not drawn) |  |  | 64% |  | 
7 | NCCS [CYSTEAMINE] |  |  |  |  | Activity (Rattus norvegicus [11]): 80%; Activity (Rattus norvegicus [12]): 40%; Activity (Rattus norvegicus [13]): -7 g
8 | CC(C)C(=O)N1CCCC1C(=O)O (stereo not drawn) |  |  |  | inactive | 
9 | CC(C)Cc1ccc(C(C)C(=O)N2CCCC2C(=O)O)cc1 (stereo not drawn) |  |  |  | inactive | 
10 | CC(C)C(=O)N1CCC[C@@H]1C(=O)OCCCc1cccnc1 | 1% | 77% |  | inactive | Activity [7]: inactive
